Experimental data published in ChEMBL document CHEMBL5214894, “Biosynthetic Interrogation of Soil Metagenomes Reveals Metamarin, an Uncommon Cyclomarin Congener with Activity against Mycobacterium tuberculosis” (J Nat Prod, 2021).
Values after ≈ are worked out from the molar mass of the structure shown.

Experiments:
[1] = test system: Mycobacterium tuberculosis; assay: Antimycobacterial activity against multi drug-resistant Mycobacterium tuberculosis 7791 assessed as bacterial growth inhibition incubated for 6 days by Alamar blue staining based assay; assay type: functional; details: Mycobacterium tuberculosis, 7791, 144 h; time 6 day
Summary of the method: (§1)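 Strains passaged at 37 °C in 7H9 with OADC, 0.2% glycerol and 0.02% tyloxapol to OD600 0.5–0.7, then diluted to OD600 0.005. Final test range 5 to 0.009 μg/mL. Rifampicin control. Incubated 6 days at 37 °C with 5% CO2. Tween 80 and Alamar Blue then added for 24 h. Absorbance read at 570 nm, normalized to 600 nm.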

[2] = test system: Mycobacterium tuberculosis; assay: Antimycobacterial activity against multi drug-resistant Mycobacterium tuberculosis TN800 assessed as bacterial growth inhibition incubated for 6 days by Alamar blue staining based assay; assay type: functional; details: TN800, 144 h, time 6 day; summary of the method: as §1
[3] = test system: Mycobacterium tuberculosis; assay: Antimycobacterial activity against multi drug-resistant Mycobacterium tuberculosis 565 assessed as bacterial growth inhibition incubated for 6 days by Alamar blue staining based assay; assay type: functional; details: Mycobacterium tuberculosis, 565, 144 h; time 6 day; summary of the method: as §1
[4] = test system: Mycobacterium tuberculosis; assay: Antibacterial activity against Mycobacterium tuberculosis mc2 6206 harboring mLux plasmid infected in mouse J774.A1 cells assessed as inhibition of bacterial cell viability incubated for 72 hrs by multimode microplate reader analysis; assay type: functional, organism-based; details: mc2 6206, J774.A1, 72 h
Summary of the method: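 Macrophages at (4–5) × 10^5 cells/mL in DMEM/10% FBS, seeded and left to adhere overnight. Infected at MOI 1:10 with mid-log bacteria for 4 h at 37 °C, 5% CO2. Medium supplemented with pantothenate and leucine, each 50 μg/mL. After PBS washes, compound added at 64 to 0.0004 μg/mL for 72 h. Luminescence read-out. IC50 by nonlinear regression. Triplicate; experiment repeated twice.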

Row | SMILES | MIC [1] [mg/L] | MIC [2] [mg/L] | MIC [3] [mg/L] | IC50 [4] [mg/L]
1 | C=CC(C)(C)n1cc(C(O)C2NC(=O)[C@H](C(C)C)NC(=O)[C@H](CC(C)C)N(C)C(=O)[C@H](C(C)C)NC(=O)C(C(OC)c3ccccc3)NC(=O)[C@H](C(C)C)NC(=O)C(CC(C)CO)N(C)C2=O)c2ccccc21 (stereo partly specified) | 0.08 (≈ 0.0788 µM) | 0.08 (≈ 0.0788 µM) | 0.08 (≈ 0.0788 µM) | 0.71 (≈ 0.699 µM)
2 | CO[C@@H](c1ccccc1)[C@H]1NC(=O)[C@H](C)NC(=O)[C@@H](CC(C)CO)N(C)C(=O)C(C(O)c2cn(C(C)(C)[C@@H]3CO3)c3ccccc23)NC(=O)[C@@H]([C@H](C)C=C(C)C)NC(=O)[C@@H](CC(C)C)N(C)C(=O)[C@@H](C(C)C)NC1=O (stereo partly specified) | – | – | – | 0.48 (≈ 0.46 µM)
3 | CO[C@H]1/C=C/O[C@@]2(C)Oc3c(C)c(O)c4c(O)c(c(/C=N/N5CCN(C)CC5)c(O)c4c3C2=O)NC(=O)/C(C)=C\C=C\[C@H](C)[C@H](O)[C@@H](C)[C@@H](O)[C@@H](C)[C@H](OC(C)=O)[C@@H]1C [RIFAMPIN] | – | – | – | 0.08 (≈ 0.0972 µM)
